Activity data for 22 molecules are collected here from ChEMBL document CHEMBL3784968, “Synthesis and mechanistic aspects of 2-anilinonicotinyl-pyrazolo[1,5-a]pyrimidine conjugates that regulate cell proliferation in MCF-7 cells via estrogen signaling” (2016).

The test system of assay [1] is SiHa. Briefly: Cytotoxicity against human SiHa cells assessed as cell viability after 24 to 48 hrs by MTT assay. The format is functional. The gist of the method: (§1)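 MTT viability assay in SiHa, HeLa (cervical), MCF-7 (breast) and IMR-32 (neuroblastoma) cells, treated with conjugates over 0.25 to 8 µM for 48 h.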
(In general: Tetrazolium assays rely on reduction of a dye to a coloured formazan, in cell work by metabolically active cells.)

Assay [2] has as its system MCF7. Briefly: Cytotoxicity against human MCF7 cells assessed as cell viability after 24 to 48 hrs by MTT assay. Type of assay: functional. In short, it runs like this:
as §1

The subject of assay [3] is HeLa. Briefly: Cytotoxicity against human HeLa cells assessed as cell viability after 24 to 48 hrs by MTT assay. Type of assay: functional. The gist of the method:
as §1

Assay [4] in a line: Cytotoxicity against human IMR32 cells assessed as cell viability after 24 to 48 hrs by MTT assay. Type of assay: functional, IMR-32. The gist of the method: as §1

`COc1ccc(-c2cc(C(=O)N3CCN(C(=O)c4cccnc4Nc4cc(OC)c(OC)c(OC)c4)CC3)nc3cc(-c4ccccc4)nn23)cc1OC`: the Activity in assay [1] came out at 7.65 µM; in assay [2], 7.34 µM; in assay [3], 4.24 µM; in assay [4], 4.88 µM.
Taken in the same sequence, the figures for `COc1ccc(-c2cc(C(=O)N3CCN(C(=O)c4cccnc4Nc4ccccc4)CC3)nc3cc(-c4ccccc4)nn23)cc1OC` were 5.93 µM, 6.12 µM, 2.88 µM and 6.5 µM.
Taken in the same sequence, the figures for `COc1ccc(Nc2ncccc2C(=O)N2CCN(C(=O)c3cc(-c4ccc(F)cc4)n4nc(-c5ccccc5)cc4n3)CC2)cc1OC` were 6.62 µM, 2.69 µM, 6.33 µM and 5.25 µM.
Take `COc1ccc(Nc2ncccc2C(=O)N2CCN(C(=O)c3cc(-c4ccc(F)cc4)n4nc(-c5ccccc5)cc4n3)CC2)cc1`: the Activity was found to be 4.56 µM in assay [1], 8.08 µM in assay [2], 6.6 µM in assay [3] and 5.37 µM in assay [4].
On to `COc1cc(Nc2ncccc2C(=O)N2CCN(C(=O)c3cc(-c4ccc(F)cc4)n4nc(-c5ccccc5)cc4n3)CC2)cc(OC)c1OC`, for which the Activity in assay [1] worked out at 4.07 µM; in assay [2], 7.59 µM; in assay [3] it was 4.31 µM; in assay [4], 5 µM.
Taken in the same sequence, the figures for `COc1ccc(-c2cc(C(=O)N3CCN(C(=O)c4cccnc4Nc4ccc(OC)c(OC)c4)CC3)nc3cc(-c4ccccc4)nn23)cc1` were 3.73 µM, 2.53 µM, 5.87 µM and 5.12 µM.
For `COc1cc(-c2cc(C(=O)N3CCN(C(=O)c4cccnc4Nc4ccccc4)CC3)nc3cc(-c4ccccc4)nn23)cc(OC)c1OC`, the Activity in assay [1] came to 5.1 µM; in assay [2], 6.93 µM; in assay [3], 2.99 µM; in assay [4], 7.25 µM.
Taken in the same sequence, the figures for `COc1ccc(Nc2ncccc2C(=O)N2CCN(C(=O)c3cc(-c4cc(OC)c(OC)c(OC)c4)n4nc(-c5ccccc5)cc4n3)CC2)cc1OC` were 3.73 µM, 4.24 µM, 6.08 µM and 5.75 µM.
Taken in the same sequence, the figures for `COc1ccc(-c2cc(C(=O)N3CCN(C(=O)c4cccnc4Nc4cc(OC)c(OC)c(OC)c4)CC3)nc3cc(-c4ccccc4)nn23)cc1` were 6.08 µM, 3.83 µM, 4.24 µM and 6.62 µM.
Taken in the same sequence, the figures for `COc1ccc(Nc2ncccc2C(=O)N2CCN(C(=O)c3cc(-c4ccc(Cl)c(Cl)c4)n4nc(-c5ccccc5)cc4n3)CC2)cc1OC` were 3.73 µM, 5.95 µM, 5.11 µM and 7.15 µM.
In the case of `COc1ccc(Nc2ncccc2C(=O)N2CCN(C(=O)c3cc(-c4ccc(Cl)c(Cl)c4)n4nc(-c5ccccc5)cc4n3)CC2)cc1`, the Activity in assay [1] stood at 3.92 µM; in assay [2], 6.12 µM; in assay [3], 2.64 µM; in assay [4], 5 µM.
`O=C(c1cc(-c2ccc(Cl)c(Cl)c2)n2nc(-c3ccccc3)cc2n1)N1CCN(C(=O)c2cccnc2Nc2ccccc2)CC1`: the Activity stood at 5.93 µM in assay [1], 5.3 µM in assay [2], 2.57 µM in assay [3] and 7.87 µM in assay [4].
Taken in the same sequence, the figures for `COc1cc(-c2cc(C(=O)N3CCN(C(=O)c4cccnc4Nc4ccc(F)cc4)CC3)nc3cc(-c4ccccc4)nn23)cc(OC)c1OC` were 5.25 µM, 6.28 µM, 2.57 µM and 5.75 µM.
`O=C(c1cc(-c2ccc(Cl)c(Cl)c2)n2nc(-c3ccccc3)cc2n1)N1CCN(C(=O)c2cccnc2Nc2ccc(F)cc2)CC1`: the Activity in assay [1] was 5.27 µM; in assay [2], 4.73 µM; in assay [3], 4.27 µM; in assay [4], 5.87 µM.
Taken in the same sequence, the figures for `COc1ccc(Nc2ncccc2C(=O)N2CCN(C(=O)c3cc(-c4ccc(OC)c(OC)c4)n4nc(-c5ccccc5)cc4n3)CC2)cc1` were 5.1 µM, 2.85 µM, 4.62 µM and 5.87 µM.
Taken in the same sequence, the figures for `COc1ccc(-c2cc(C(=O)N3CCN(C(=O)c4cccnc4Nc4ccc(F)cc4)CC3)nc3cc(-c4ccccc4)nn23)cc1` were 5.93 µM, 4.97 µM, 3.79 µM and 5.87 µM.
Taken in the same sequence, the figures for `COc1ccc(-c2cc(C(=O)N3CCN(C(=O)c4cccnc4Nc4ccc(F)cc4)CC3)nc3cc(-c4ccccc4)nn23)cc1OC` were 5.64 µM, 7.02 µM, 3.16 µM and 5.87 µM.
`COc1ccc(Nc2ncccc2C(=O)N2CCN(C(=O)c3cc(-c4ccc(OC)c(OC)c4)n4nc(-c5ccccc5)cc4n3)CC2)cc1OC`: the Activity in assay [1] stood at 5.93 µM; in assay [2], 2.61 µM; in assay [3], 5.7 µM; in assay [4], 5.25 µM.
For `COc1ccc(Nc2ncccc2C(=O)N2CCN(C(=O)c3cc(-c4cc(OC)c(OC)c(OC)c4)n4nc(-c5ccccc5)cc4n3)CC2)cc1`, the Activity in assay [1] came out at 3.87 µM; in assay [2] it was 3.02 µM; in assay [3], 2.85 µM; in assay [4] it was 5.87 µM.
Taken in the same sequence, the figures for `COc1ccc(Nc2ncccc2C(=O)N2CCN(C(=O)c3cc(-c4ccc(OC)cc4)n4nc(-c5ccccc5)cc4n3)CC2)cc1` were 4.36 µM, 2.93 µM, 3.72 µM and 6.37 µM.
On to `COc1cc(Nc2ncccc2C(=O)N2CCN(C(=O)c3cc(-c4ccc(Cl)c(Cl)c4)n4nc(-c5ccccc5)cc4n3)CC2)cc(OC)c1OC`, for which the Activity in assay [1] worked out at 3.65 µM; in assay [2] it was 5.38 µM; in assay [3], 4.52 µM; in assay [4], 5.62 µM.
Taken in the same sequence, the figures for `O=C(c1cc(-c2ccc(F)cc2)n2nc(-c3ccccc3)cc2n1)N1CCN(C(=O)c2cccnc2Nc2ccc(F)cc2)CC1` were 7.21 µM, 3.34 µM, 3.86 µM and 5.62 µM.
